ChEMBL document CHEMBL4725436, “Gibberellin JRA-003: A Selective Inhibitor of Nuclear Translocation of IKKα” (ACS Med Chem Lett, 2020)

How the values were obtained:
[1] = system: PSN1; test: Cytotoxicity against human PSN1 cells assessed as reduction in cell viability measured after 24 hrs by CellTiter-Glo luminescent assay; format: functional, cell-based; details: PSN1, 24 h
How it was run: (§1)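 High-throughput viability screen of test agents across a panel of 22 cancerous and noncancerous human cell lines. Viability was read by CellTiter-Glo luminescence.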

[2] = system: RCK8; test: Cytotoxicity against human RC-K8 cells assessed as reduction in cell viability measured after 24 hrs by CellTiter-Glo luminescent assay; format: functional, cell-based; details: RCK8, 24 h; how it was run: as §1
[3] = system: HEK-293T; test: Cytotoxicity against human HEK293T cells assessed as reduction in cell viability measured after 24 hrs by CellTiter-Glo luminescent assay; format: cell-based; how it was run: as §1
[4] = system: SUD4; test: Cytotoxicity against human SU-DHL-4 cells assessed as reduction in cell viability measured after 24 hrs by CellTiter-Glo luminescent assay; format: functional, cell-based; details: SU-DHL-4, 24 h; how it was run: as §1
[5] = system: Hs-578T; test: Cytotoxicity against human Hs-578T cells assessed as reduction in cell viability measured after 24 hrs by CellTiter-Glo luminescent assay; format: functional, cell-based; how it was run: as §1
[6] = Cytotoxicity against human Hs888Lu cells assessed as reduction in cell viability measured after 24 hrs by CellTiter-Glo luminescent assay; format: cell-based; how it was run: as §1
[7] = Inhibition of IKKalpha/IKKbeta in human HEK293T cells transfected with firefly luciferase gene assessed as inhibition of TNF-alpha-stimulated NF-kappaB signalling preincubated for 1 hr followed by TNF alpha stimulation measured after 3 hrs by luciferase reporter gene assay; format: cell-based; details: HEK-293T
How it was run: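 Commercial NF-κB-driven luciferase reporter assay in HEK 293T cells stimulated with TNFα. EC50 was derived from the luminescence readout.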

[8] = system: HCC1599; test: Cytotoxicity against human HCC1599 cells assessed as reduction in cell viability measured after 24 hrs by CellTiter-Glo luminescent assay; format: functional, cell-based; details: HCC1599, 24 h; how it was run: as §1
[9] = Cytotoxicity against human Hs895SK cells assessed as reduction in cell viability measured after 24 hrs by CellTiter-Glo luminescent assay; format: cell-based; details: Hs 895.Sk; how it was run: as §1
[10] = Cytotoxicity against human Hs578Bst cells assessed as reduction in cell viability measured after 24 hrs by CellTiter-Glo luminescent assay; format: cell-based; how it was run: as §1
[11] = system: NCI-H446; test: Cytotoxicity against human NCI-H446 cells assessed as reduction in cell viability measured after 24 hrs by CellTiter-Glo luminescent assay; format: functional, cell-based; details: NCI-H446, 24 h; how it was run: as §1
[12] = system: CA46; test: Cytotoxicity against human CA46 cells assessed as reduction in cell viability measured after 24 hrs by CellTiter-Glo luminescent assay; format: functional, cell-based; details: CA46, 24 h; how it was run: as §1
[13] = Cytotoxicity against human Hs895T cells assessed as reduction in cell viability measured after 24 hrs by CellTiter-Glo luminescent assay; format: functional, cell-based; how it was run: as §1

SMILES	IC50 [1]	IC50 [2]	IC50 [3]	IC50 [4]	IC50 [5]	IC50 [6]	EC50 [7]	IC50 [8]	IC50 [9]	IC50 [10]	IC50 [11]	IC50 [12]	IC50 [13]	other results
C=C1C[C@]23C[C@@]1(O)CC[C@H]2c1cc2c(C(=O)O)coc2c(C)c1[C@@H]3C(=O)O	> 10 µM	> 10 µM	> 10 µM	> 10 µM	> 10 µM	> 10 µM	> 100 µM	> 10 µM	> 10 µM	> 10 µM	> 10 µM	> 10 µM	> 10 µM	
COC(=O)[C@H]1c2c(ccc(O)c2C)[C@@H]2CC[C@@]3(C)C[C@]21CC3=O	> 10 µM	> 10 µM	> 10 µM	> 10 µM	> 10 µM	> 10 µM	> 100 µM	> 10 µM	> 10 µM	> 10 µM	> 10 µM	> 10 µM	> 10 µM	
COC(=O)[C@H]1c2c(C)cccc2[C@H]2CC[C@@]3(C)C[C@]21CC3=O	> 10 µM	> 10 µM	> 10 µM	> 10 µM	> 10 µM	> 10 µM	> 100 µM	> 10 µM	> 10 µM	> 10 µM	> 10 µM	> 10 µM	> 10 µM	
C=C1C[C@]23C[C@@]1(O)CC[C@H]2c1ccc(O)c(C)c1[C@@H]3C(=O)OC	> 10 µM	> 10 µM	> 10 µM	> 10 µM	> 10 µM	> 10 µM	> 100 µM	> 10 µM	> 10 µM	> 10 µM	> 10 µM	> 10 µM	> 10 µM	
COC(=O)/C=C/Oc1ccc2c(c1C)[C@H](C(=O)OC)[C@@]13CC(=O)[C@@](C)(CC[C@@H]21)C3	> 10 µM	> 10 µM	> 10 µM	> 10 µM	> 10 µM	> 10 µM	> 100 µM	> 10 µM	> 10 µM	> 10 µM	> 10 µM	> 10 µM	> 10 µM	
C=C1C[C@]23C[C@@]1(O)CC[C@H]2c1cc(Br)c(O/C=C/C(=O)OC)c(C)c1[C@@H]3C(=O)OC	> 10 µM	> 10 µM	> 10 µM	> 10 µM	> 10 µM	> 10 µM	> 100 µM	> 10 µM	> 10 µM	> 10 µM	> 10 µM	> 10 µM	> 10 µM	
COC(=O)[C@H]1c2c(C)cccc2[C@@H]2CC[C@@]3(C)C[C@]21CC3=O	> 10 µM	> 10 µM	> 10 µM	> 10 µM	> 10 µM	> 10 µM	> 100 µM	> 10 µM	> 10 µM	> 10 µM	> 10 µM	> 10 µM	> 10 µM	
C=C1[C@@H](O)[C@]23C[C@@]1(O)CC[C@H]2c1ccc(O)c(C)c1[C@@H]3C(=O)OC	> 10 µM	> 10 µM	> 10 µM	> 10 µM	> 10 µM	> 10 µM	> 100 µM	> 10 µM	> 10 µM	> 10 µM	> 10 µM	> 10 µM	> 10 µM	
C=C1[C@@H]2OC(=O)[C@H]3[C@@H]4[C@@]5(C)C(=O)C=C[C@@]4(OC5=O)[C@@H]4CC[C@]1(O)C[C@]234	> 10 µM		> 10 µM		> 10 µM	> 10 µM	57 µM		> 10 µM	> 10 µM			> 10 µM	EC50 [2]: 4.3 µM; EC50 [4]: 3 µM; EC50 [8]: 5.5 µM; EC50 [11]: 5.9 µM; EC50 [12]: 3.7 µM
C=C1[C@@H]2OC(=O)[C@H]3c4c(C)cccc4[C@@H]4CC[C@]1(O)C[C@@]243	> 10 µM	> 10 µM	> 10 µM	> 10 µM	> 10 µM	> 10 µM	> 100 µM	> 10 µM	> 10 µM	> 10 µM	> 10 µM	> 10 µM	> 10 µM	
COC(=O)[C@H]1c2c(cc3ccoc3c2C)[C@@H]2CC[C@@]3(C)C[C@]21CC3=O	> 10 µM	> 10 µM	> 10 µM	> 10 µM	> 10 µM	> 10 µM	> 100 µM	> 10 µM	> 10 µM	> 10 µM	> 10 µM	> 10 µM	> 10 µM	
C=C1C(=O)[C@@]2(C)CC[C@@H]3c4cccc(C)c4[C@H](C(=O)OC)[C@@]13C2	> 10 µM		> 10 µM			> 10 µM	55 µM			> 10 µM			> 10 µM	EC50 [2]: 1.9 µM; EC50 [4]: 0.69 µM; EC50 [5]: 4.8 µM; EC50 [8]: 1.1 µM; EC50 [9]: 9.5 µM; EC50 [11]: 2.9 µM; EC50 [12]: 0.46 µM
C=C1C[C@]23C[C@@]1(O)CC[C@@H]2c1cccc(C)c1[C@@H]3C(=O)OC	> 10 µM	> 10 µM	> 10 µM	> 10 µM	> 10 µM	> 10 µM	> 100 µM	> 10 µM	> 10 µM	> 10 µM	> 10 µM	> 10 µM	> 10 µM	
C=C1C(=O)[C@]23C[C@@]1(O)CC[C@H]2[C@@]12C=CC(=O)[C@@](C)(C(=O)O1)[C@H]2[C@@H]3C(=O)OC	> 10 µM					> 10 µM	1.7 µM		> 10 µM	> 10 µM			> 10 µM	EC50 [2]: 0.072 µM; EC50 [3]: 7.1 µM; EC50 [4]: < 0.04 µM; EC50 [5]: 5.2 µM; EC50 [8]: 0.83 µM; EC50 [11]: < 0.04 µM; EC50 [12]: 0.88 µM
C=C1C(=O)[C@@]2(C)CC[C@H]3c4cccc(C)c4[C@H](C(=O)OC)[C@@]13C2	> 10 µM					> 10 µM	22 µM		> 10 µM				> 10 µM	EC50 [2]: 0.97 µM; EC50 [3]: 2.9 µM; EC50 [4]: 0.62 µM; EC50 [5]: 5.2 µM; EC50 [8]: 1.4 µM; EC50 [10]: 10 µM; EC50 [11]: 2.1 µM; EC50 [12]: 2.5 µM
C=C1C[C@]23C[C@@]1(O)CC[C@H]2c1cc(Br)c(O)c(C)c1[C@@H]3C(=O)OC	> 10 µM	> 10 µM	> 10 µM	> 10 µM	> 10 µM	> 10 µM	> 100 µM	> 10 µM	> 10 µM	> 10 µM	> 10 µM	> 10 µM	> 10 µM	
Cc1cccc2c1[C@H](C(=O)O)[C@@]13CC(=O)[C@@](C)(CC[C@H]21)C3	> 10 µM	> 10 µM	> 10 µM	> 10 µM	> 10 µM	> 10 µM	> 100 µM	> 10 µM	> 10 µM	> 10 µM	> 10 µM	> 10 µM	> 10 µM	
